Data set [1] has as its system Osteoclast-like. In words: Percentage of CFU-GEMM inhibition value after 14 days for bone marrow cells treated with compound at IC90. The format is functional, Homo sapiens.
Data set [2] can be described thus: Inhibitory concentration against HL60R cell lines. To be noted: hl-60. Format: functional, cell-based, Homo sapiens. The gist of the method: (§1)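 Leukemia cells grown in RPMI 1640 with 10% FCS, penicillin, streptomycin and 2 mM L-glutamine at 37 °C, 5% CO2. Compounds from 20 mM DMSO stocks, final DMSO ≤0.5%. 2 × 10^5 cells in 1 mL were exposed to a range of concentrations for 48 h. Viable cells were counted by trypan blue on a hemocytometer and expressed as percent of control proliferation.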

Data set [3] deals with K562. As to the kind of experiment: Inhibitory concentration against K562ADR cell lines. Format: functional, cell-based. To be noted: Homo sapiens. The gist of the method: as §1
Data set [4] has as its system HuT78. In words: Percentage of apoptotis was determined in HUT78 cells after 48 h of exposure at 2 uM concentration. The format is functional, Homo sapiens. The gist of the method:
(§2)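 HUT78 (Fas-expressing) and HUT78B1 (nonfunctional death-domain-deleted Fas) cells were exposed to compound for 48 h. Apoptosis was scored morphologically by fluorescence microscopy after acridine orange/ethidium bromide staining, based on chromatin condensation and apoptotic bodies.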

The subject of data set [5] is HL-60. As to the kind of experiment: Percentage of apoptotis inhibition at 2 uM concentration was determined in HL60 cells in the presence of Z-LEHD-fmk inhibitor. The format is functional, Homo sapiens. Also on record: scale not given: the % may be the effect or the level left. The gist of the method:
(§3)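 HL60 cells (2 × 10^5) were pretreated for 2 h with Fas-blocking MoAb ZB4 or with caspase-9 inhibitor Z-LEHD-fmk (5 µM) before compound was added. Apoptosis was scored at 48 h by acridine orange/ethidium bromide morphology and expressed as percent inhibition.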

The test system of data set [6] is HL-60. As to the kind of experiment: Concentration to induce apoptosis in 50% cells was determined in HL60 cells. The format is functional, cell-based. To be noted: Homo sapiens.
Data set [7] has as its system K562. In words: Concentration to induce apoptosis in 50% cells was determined in K562 cell lines. Format: functional, cell-based. To be noted: Homo sapiens.
Data set [8] concerns HL-60. As to the kind of experiment: Concentration to induce apoptosis in 50% cells was determined in HL60R cell lines. To be noted: Homo sapiens. The format is functional, cell-based.
Data set [9] has as its system K562. As to the kind of experiment: Concentration to induce apoptosis in 50% cells was determined in K562ADR cell lines. The format is functional, cell-based. Conditions: Homo sapiens.
The subject of data set [10] is HL-60. In words: Percentage of apoptotis inhibition at 2 uM concentration was determined in HL60 cells in the presence of Fas-blocking monoclonal antibody. Format: functional, Homo sapiens. Also on record: scale not given: the % may be the effect or the level left. The procedure, abridged:
as §3

The subject of data set [11] is HuT78. In words: Percentage of apoptotis in HUT78B1 cells after 48 h of exposure at 2 uM concentration. Format: functional, Homo sapiens. The gist of the method: as §2
The test system of data set [12] is HL-60. In words: Inhibitory concentration to inhibit cell growth 50% was determined in HL60 cells. The format is functional, cell-based. To be noted: Homo sapiens. The gist of the method:
as §1

For data set [13], the system named is HL-60. As to the kind of experiment: Percentage of mitosis after 8 hr exposure of HL60 cells at 2 uM. Format: functional, Homo sapiens. The gist of the method:
(§4)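 HL60 cells were exposed to compound for 8 h. Mitotic cells were then counted by fluorescence microscopy after acridine orange and ethidium bromide staining.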

Data set [14] is described as follows: Therapeutic index (IC90/percentage of CFUGEMM inhibition) value after 14 days for bone marrow cells treated with compound at IC90. The format is cell-based. Conditions: human, 336 h.
A short description of data set [15]: Concentration required to inhibit cell growth 50% was determined in HL60R cell lines. Format: functional, cell-based, Homo sapiens. The gist of the method:
as §1

The subject of data set [16] is HL-60. As to the kind of experiment: Percentage of mitosis after 8 hr exposure of HL60 cells to the compound at 1 uM. Format: functional, Homo sapiens. The procedure, abridged:
as §4

In data set [17] the test system is Osteoclast-like. In words: Percentage of CFU-GEMM inhibition after 14 days for bone marrow cells treated with compound at IC90. The format is functional, Homo sapiens.
Data set [18] concerns HL-60. As to the kind of experiment: Percentage of apoptotis inhibition at 0.3 uM concentration was determined in HL60 cells in the presence of Fas-blocking monoclonal antibody. Format: functional, Homo sapiens. Also on record: scale not given: the % may be the effect or the level left. The procedure, abridged: as §3
Data set [19] concerns HL-60. As to the kind of experiment: Percentage of apoptotis inhibition at 0.3 uM concentration was determined in HL60 cells in the presence of Z-LEHD-fmk inhibitor. The format is functional, Homo sapiens. Also on record: scale not given: the % may be the effect or the level left. The procedure, abridged:
as §3

Data set [20] in a line: Percentage of apoptotis in HUT78 cells after 48 h of exposure at 2 uM concentration. Format: functional, Homo sapiens. To be noted: in the assay text read “at IC90 concentration” for “at 2 uM concentration”. The procedure, abridged:
as §2

For data set [21], the system named is K562. In words: Concentration required to inhibit cell growth 50% was determined in K562ADR cell lines. Conditions: Homo sapiens. The format is functional, cell-based. The procedure, abridged: as §1
Data set [22] concerns HL-60. As to the kind of experiment: Percentage of apoptotis inhibition at 0.5 uM concentration was determined in HL60 cells in the presence of Z-LEHD-fmk inhibitor. Format: functional, Homo sapiens. Also on record: scale not given: the % may be the effect or the level left. The gist of the method: as §3
Data set [23] relates to HL-60. As to the kind of experiment: Apoptotic concentration to induce apoptosis in 50% cells was determined in HL60R cell lines. Format: functional, cell-based. To be noted: Homo sapiens.
Data set [24] relates to HL-60. In words: Percentage of apoptotis inhibition at 0.5 uM concentration was determined in HL60 cells in the presence of Fas-blocking monoclonal antibody. The format is functional, Homo sapiens. Also on record: scale not given: the % may be the effect or the level left. The gist of the method:
as §3

Data set [25] concerns HL-60. In words: Percentage of mitosis after 8 hr exposure of HL60 cells to the compound at 2.5 nM. Format: functional, Homo sapiens. The procedure, abridged:
as §4

Where “and” joins values, the source holds several entries; their conditions need not be identical. Equal values may be shown once.

As for `COc1ccc([C@H]2ON=C(S(=O)(=O)c3ccccc3)[C@@H]2c2cc(OC)c(OC)c(OC)c2)cc1O`, in the data set with Osteoclast-like [1], the CFU-GEMM is 42%. Further, the IC50 was 3000 nM and 1000 nM in data set [2]; 2000 nM in the data set with K562 [3]; 900 nM in the data set on HL-60 [12]. Further, the Activity in the data set with HuT78 [4] was found to be 70%; in the data set on HL-60 [5] it was 71.5%; in the data set with HL-60 [10], 25%; in the data set on HuT78 [11], 46%; in the data set on HL-60 [13] it was 18%. For the same compound, the AC50 in the data set with HL-60 [6] turned out to be 2000 nM; in the data set on K562 [7], 2000 nM; with HL-60 [8], 5000 nM; with K562 [9], 8000 nM. Further, the Ratio in data set [14] is 2.1.
`COc1ccc([C@@H]2ON=C(C)[C@@H]2c2cc(OC)c(OC)c(OC)c2)cc1O` gave an AC50 in the data set with HL-60 [6] of 3500 nM. In the data set on HL-60 [12], this compound came in with a half-maximal inhibitory concentration (IC50) of 2000 nM.
`COc1ccc(-c2ccc(-c3cc(OC)c(OC)c(OC)c3)cc2)cc1O` gave a half-maximal activity concentration (AC50) in the data set with HL-60 [6] of 35000 nM. For the same compound, the IC50 with HL-60 [12] came to 30000 nM.
Turning to `COc1ccc(-c2cccnc2-c2cc(OC)c(OC)c(OC)c2)cc1O`, in the data set with HL-60 [6], the AC50 was 600 nM. The concentration for half-maximal inhibition (IC50) in the data set with HL-60 [12] stood at 300 nM.
In the data set on HL-60 [6], `COc1ccc(-c2ccccc2-c2cc(OC)c(OC)c(OC)c2)cc1O` came in with a half-maximal activity concentration (AC50) of 30000 nM. Moreover, in the data set with HL-60 [12], the 50% inhibitory concentration (IC50) was determined as 20000 nM.
The matching figures for `COc1ccc(-c2cccc(-c3cc(OC)c(OC)c(OC)c3)c2)cc1O`: 22000 nM and 12000 nM.
`COc1ccc(-c2cc(-c3cc(OC)c(OC)c(OC)c3)on2)cc1O` had an AC50 in the data set with HL-60 [6] of 4000 nM. Further, in the data set on HL-60 [12], 3000 nM corresponded to half-maximal inhibition (IC50).
In the same order, the values of `COc1ccc(C2=NOC(c3cc(OC)c(OC)c(OC)c3)C2)cc1O` (configuration not stated) are 2200 nM and 1500 nM.
In the data set with HL-60 [6], `COc1ccc([C@@H]2C(C)=NO[C@@H]2c2cc(OC)c(OC)c(OC)c2)cc1O` yielded a half-maximal activity concentration (AC50) of 3500 nM. Also, in the data set on HL-60 [12], the midpoint of inhibition, the IC50, lay at 2000 nM.
Regarding `COC1=NO[C@@H](c2ccc(OC)c(O)c2)[C@H]1c1cc(OC)c(OC)c(OC)c1`, the IC50 in data set [15] (Homo sapiens, HL60R) is 250 nM; in [15] (hl60r), 250 nM; with HL-60 [12], 100 nM; in the data set with K562 [21], 500 nM. Further, the Activity in the data set on HL-60 [16] was 17%; in the data set with HL-60 [18] it was 25%; in the data set with HL-60 [19] it was 50%; in [20], 80%; with HuT78 [11], 60%. For the same compound, the CFU-GEMM with Osteoclast-like [17] is on record as 36%. Also, the AC50 worked out at 300 nM in the data set with HL-60 [6], 400 nM in the data set on K562 [7], 750 nM with HL-60 [8] and 2000 nM in the data set with K562 [9]. Further, in [14], the Ratio turned out to be 2.5.
Turning to `COC1=NO[C@H](c2cc(OC)c(OC)c(OC)c2)[C@@H]1c1ccc(OC)c(O)c1`, the half-inhibitory concentration (IC50) is 750 nM and 200 nM in data set [15] (hl60r); 250 nM in the data set on HL-60 [12]; 500 nM in the data set on K562 [21]. Moreover, the CFU-GEMM with Osteoclast-like [1] turned out to be 34%. The Activity with HL-60 [16] stood at 15%; with HL-60 [22], 91.4%; in the data set on HL-60 [24], 57%; in [20], 75%; in the data set on HuT78 [11] it was 40%. Besides, the AC50 turned out to be 500 nM in the data set with HL-60 [6], 400 nM in the data set on K562 [7], 2000 nM in the data set on K562 [9] and 2000 nM with HL-60 [23]. Also, in [14], the Ratio worked out at 2.6.
In the data set on HL-60 [6], `COc1ccc(-c2ncccc2-c2cc(OC)c(OC)c(OC)c2)cc1O` yielded an AC50 of 10000 nM. Further, the concentration for half-maximal inhibition (IC50) in the data set on HL-60 [12] is 5000 nM.
The matching figures for `COc1ccc(C2CC(c3cc(OC)c(OC)c(OC)c3)=NO2)cc1O` (configuration not stated): 5500 nM and 3200 nM.
Regarding `COc1ccc(-c2cc(Cl)cnc2-c2cc(OC)c(OC)c(OC)c2)cc1O`, in the data set with HL-60 [6], half-maximal activity (AC50) was put at 800 nM. The same compound displayed an IC50 with HL-60 [12] of 500 nM.
On to `COc1ccc(-c2cc(-c3cc(OC)c(OC)c(OC)c3)no2)cc1O`, for which half-maximal activity with HL-60 [6] (AC50) was put at 4500 nM. Besides, half-maximal inhibition with HL-60 [12] (IC50) required 3000 nM.
Consider `COc1ccc([C@H]2C(S(=O)(=O)c3ccccc3)=NO[C@@H]2c2cc(OC)c(OC)c(OC)c2)cc1O`, for which the AC50 in the data set on HL-60 [6] is 25000 nM. The same compound yielded an IC50 with HL-60 [12] of 15000 nM.
For `COc1ccc(/C=C\c2cc(OC)c(OC)c(OC)c2)cc1O` [COMBRETASTATIN A4], the CFU-GEMM with Osteoclast-like [1] is given as 37%. Also, the Activity with HL-60 [25] was 88%. For the same compound, in [14], the Ratio came out at 2.4.

By IC50 is commonly meant the concentration needed to halve the response being measured. The term AC50 denotes the concentration at which the activity in the assay is half-maximal.
